Our source for the Papp B→A and Papp values is paper PMC6919324 (European journal of pharmaceutics and biopharmaceutics : …, 2019).

Data set [1] addresses T1, P-gp (Homo sapiens, UniProt P08183). The data set can be described thus: Caco-2 transwell basolateral to apical transport of P-gp substrates. In kind it is in vitro ADME. For orientation: Caco-2 cells form a polarised layer with tight junctions and transporters.
Data set [2] addresses P-gp (Mus musculus, UniProt P21447). The data set can be described thus: Ex vivo mouse jejunum intestinal sac, mucosal to serosal R123 transport. The format is in vitro ADME, BALB/c mice. Particulars: BALB/c, with microdevices, 3000 microdevices/cm^2. The method, boiled down: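 Intestinal sacs from three BALB/c mice aged 18–20 weeks, with one end tied off, were incubated in media at 37°C. Over time the serosal-side solution was removed and replaced with fresh media. Fluorescence of the removed solution was read at excitation 495 nm and emission 560 nm.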

The target in data set [3] is T1, P-gp. The experiment in a line: Biosimilar mucus transport study of R123 in Caco-2 transwells. The format is in vitro ADME.

T1 sequence (P08183 whole entry): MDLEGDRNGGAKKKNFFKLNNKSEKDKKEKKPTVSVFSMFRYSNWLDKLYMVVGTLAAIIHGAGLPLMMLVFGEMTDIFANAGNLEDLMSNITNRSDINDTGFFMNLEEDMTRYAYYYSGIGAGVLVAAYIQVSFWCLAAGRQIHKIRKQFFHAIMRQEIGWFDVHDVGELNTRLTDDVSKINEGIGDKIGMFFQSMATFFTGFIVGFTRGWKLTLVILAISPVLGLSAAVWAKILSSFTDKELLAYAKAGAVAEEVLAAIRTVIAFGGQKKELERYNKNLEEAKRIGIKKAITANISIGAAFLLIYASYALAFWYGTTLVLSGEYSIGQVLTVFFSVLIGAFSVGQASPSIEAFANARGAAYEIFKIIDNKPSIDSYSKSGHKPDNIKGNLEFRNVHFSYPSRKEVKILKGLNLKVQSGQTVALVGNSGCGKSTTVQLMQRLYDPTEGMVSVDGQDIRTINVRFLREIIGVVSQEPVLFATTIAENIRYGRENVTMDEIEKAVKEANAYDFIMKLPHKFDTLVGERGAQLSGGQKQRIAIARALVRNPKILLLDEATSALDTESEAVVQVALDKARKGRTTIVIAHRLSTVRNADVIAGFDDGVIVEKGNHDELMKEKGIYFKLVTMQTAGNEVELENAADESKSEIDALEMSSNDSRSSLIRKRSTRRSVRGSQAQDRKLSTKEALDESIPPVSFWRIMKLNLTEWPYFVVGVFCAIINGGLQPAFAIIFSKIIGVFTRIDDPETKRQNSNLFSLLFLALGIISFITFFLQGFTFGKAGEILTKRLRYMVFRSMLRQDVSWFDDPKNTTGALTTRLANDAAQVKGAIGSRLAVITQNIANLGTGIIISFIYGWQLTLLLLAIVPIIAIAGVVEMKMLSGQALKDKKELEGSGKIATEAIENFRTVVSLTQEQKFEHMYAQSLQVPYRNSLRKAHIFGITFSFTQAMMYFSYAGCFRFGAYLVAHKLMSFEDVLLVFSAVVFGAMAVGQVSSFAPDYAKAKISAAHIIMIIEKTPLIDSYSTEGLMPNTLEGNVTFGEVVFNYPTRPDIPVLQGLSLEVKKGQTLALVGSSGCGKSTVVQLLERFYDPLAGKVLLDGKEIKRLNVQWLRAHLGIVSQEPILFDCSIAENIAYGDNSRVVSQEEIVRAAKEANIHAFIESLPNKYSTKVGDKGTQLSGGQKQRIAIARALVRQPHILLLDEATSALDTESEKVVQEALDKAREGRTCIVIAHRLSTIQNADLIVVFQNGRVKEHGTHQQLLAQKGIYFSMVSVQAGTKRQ
Sequence of P-gp (Mus musculus, UniProt P21447) (P21447 whole entry): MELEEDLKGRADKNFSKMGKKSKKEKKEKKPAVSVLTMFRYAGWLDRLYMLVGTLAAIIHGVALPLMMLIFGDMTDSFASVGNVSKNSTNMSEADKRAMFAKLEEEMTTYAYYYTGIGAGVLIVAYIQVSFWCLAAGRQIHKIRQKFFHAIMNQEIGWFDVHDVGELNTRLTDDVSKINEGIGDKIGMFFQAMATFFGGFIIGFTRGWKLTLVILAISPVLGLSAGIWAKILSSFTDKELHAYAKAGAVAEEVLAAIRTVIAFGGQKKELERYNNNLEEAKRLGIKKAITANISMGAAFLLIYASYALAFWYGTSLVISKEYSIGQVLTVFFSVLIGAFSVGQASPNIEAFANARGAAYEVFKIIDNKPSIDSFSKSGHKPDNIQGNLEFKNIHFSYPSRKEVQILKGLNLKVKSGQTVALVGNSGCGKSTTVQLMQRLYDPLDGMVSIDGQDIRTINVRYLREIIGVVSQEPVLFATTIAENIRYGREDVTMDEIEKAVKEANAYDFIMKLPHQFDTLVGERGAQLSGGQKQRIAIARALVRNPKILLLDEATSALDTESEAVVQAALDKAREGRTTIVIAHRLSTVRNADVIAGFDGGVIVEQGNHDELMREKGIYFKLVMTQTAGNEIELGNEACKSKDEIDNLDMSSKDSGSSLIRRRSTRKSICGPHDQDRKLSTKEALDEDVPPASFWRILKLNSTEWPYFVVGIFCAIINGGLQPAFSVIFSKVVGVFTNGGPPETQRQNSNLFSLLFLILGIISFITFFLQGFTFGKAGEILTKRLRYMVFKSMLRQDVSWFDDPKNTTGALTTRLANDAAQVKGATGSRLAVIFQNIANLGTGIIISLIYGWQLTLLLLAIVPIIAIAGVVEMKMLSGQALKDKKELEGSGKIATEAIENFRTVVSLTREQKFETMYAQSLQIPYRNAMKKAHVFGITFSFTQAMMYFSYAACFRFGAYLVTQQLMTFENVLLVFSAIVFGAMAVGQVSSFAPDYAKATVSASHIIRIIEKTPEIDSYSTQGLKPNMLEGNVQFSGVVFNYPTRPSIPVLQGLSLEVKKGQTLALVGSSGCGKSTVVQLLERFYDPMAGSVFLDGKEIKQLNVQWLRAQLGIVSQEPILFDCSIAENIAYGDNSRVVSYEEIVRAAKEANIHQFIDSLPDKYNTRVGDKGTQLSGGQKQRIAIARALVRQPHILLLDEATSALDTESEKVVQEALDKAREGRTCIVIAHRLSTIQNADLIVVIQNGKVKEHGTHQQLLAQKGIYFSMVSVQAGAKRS

As for `COc1cccc2c1C(=O)c1c(O)c3c(c(O)c1C2=O)C[C@@](O)(C(=O)CO)C[C@@H]3O[C@H]1C[C@H](N)[C@H](O)[C@H](C)O1` [Doxorubicin, doxorubicin], in data set [1], the Papp B→A (as a rule, the apparent permeability from the basolateral to the apical side of a cell layer) was 1.9 ± 0.35 ×10⁻⁶ cm/s.
In the case of `COC(=O)c1ccccc1-c1c2ccc(=N)cc-2oc2cc(N)ccc12` [R123, rhodamine 123], the Papp (in general, the rate of passage across a membrane or cell layer, normalised by area and donor concentration) at 5 µM in data set [2] was 0.35 ×10⁻⁶ cm/s. In data set [3], this compound came in with a Papp B→A at 5 µM of 9.25 ± 3.8 ×10⁻⁶ cm/s. Also, the Papp B→A in data set [1] stood at 8.03 ± 3.5 ×10⁻⁶ cm/s.
